# According to ChEMBL document CHEMBL4715765, “Fluoro analogs of bioactive oxy-sterols: Synthesis of an EBI2 agonist with enhanced metabolic stability” (Bioorg Med Chem Lett, 2016):
# pEC50: −log10 of the molar value.
# Assays:
# [1] = target: T1, G-protein coupled receptor 183 (Homo sapiens, UniProt P32249); test: Agonist activity at Go2-q-coupled EBI2 (unknown origin) expressed in COS7 cell membranes assessed as stimulation of [35S]GTPgammaS binding preincubated for 20 mins followed by [35S]GTPgammaS addition and measured after 1 hr by scintillation counting analysis; type: functional, Membrane
# T1 sequence (P32249 whole entry): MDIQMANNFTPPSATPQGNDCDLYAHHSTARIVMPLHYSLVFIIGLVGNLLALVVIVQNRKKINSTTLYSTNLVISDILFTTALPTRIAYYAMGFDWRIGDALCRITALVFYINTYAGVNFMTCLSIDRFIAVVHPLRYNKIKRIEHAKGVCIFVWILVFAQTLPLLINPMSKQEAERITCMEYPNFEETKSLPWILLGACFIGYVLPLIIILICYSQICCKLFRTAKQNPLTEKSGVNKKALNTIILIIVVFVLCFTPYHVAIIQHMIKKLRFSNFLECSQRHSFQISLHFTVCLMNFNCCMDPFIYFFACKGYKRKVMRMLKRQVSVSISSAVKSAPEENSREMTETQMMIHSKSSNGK
# In short: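 [35S]GTPγS binding measured in membranes of COS7 cells transiently transfected with human, rat or mouse EBI2, with receptor coupled through Go2. Compounds tested as concentration-response series (log M plots) to give EC50 and % Emax for each species' receptor.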
# [2] = target: G-protein coupled receptor 183 (Mus musculus) (UniProt Q3U6B2); test: Agonist activity at Go2-q-coupled mouse EBI2 expressed in COS7 cell membranes assessed as stimulation of [35S]GTPgammaS binding at 1 uM preincubated for 20 mins followed by [35S]GTPgammaS addition and measured after 1 hr by scintillation counting analysis relative to control; type: functional; details: Membrane, filed as agonist, time 80.0 min
# G-protein coupled receptor 183 (Mus musculus), sequence (Q3U6B2 whole entry): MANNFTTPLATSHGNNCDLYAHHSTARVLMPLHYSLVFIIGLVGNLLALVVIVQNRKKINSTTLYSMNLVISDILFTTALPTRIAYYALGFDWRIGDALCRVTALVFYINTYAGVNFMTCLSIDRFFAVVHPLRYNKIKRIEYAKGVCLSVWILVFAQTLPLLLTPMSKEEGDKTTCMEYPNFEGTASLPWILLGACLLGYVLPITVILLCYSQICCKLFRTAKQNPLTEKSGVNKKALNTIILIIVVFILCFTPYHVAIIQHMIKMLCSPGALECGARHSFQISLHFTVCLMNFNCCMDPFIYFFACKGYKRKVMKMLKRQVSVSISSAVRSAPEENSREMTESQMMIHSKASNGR
# In short: (§1)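 [35S]GTPγS binding measured on COS7 cells transiently transfected with human, rat or mouse EBI2, using a Gαo2 chimera set-up. Concentration-response testing ran up to a top concentration of 1. EC50 and % Emax were taken from the curves, with Emax referenced to 7α,25-OHC.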
# [3] = Cmax in mouse at 20 mg/kg, sc; type: ADME, organism-based; set-up: route subcutaneous, dose 20 mg/kg; details: in vivo
# [4] = AUClast in mouse at 20 mg/kg, ip; type: ADME, organism-based; set-up: route intraperitoneal, time 0 - last, dose 20 mg/kg; details: in vivo
# [5] = Terminal half life in mouse at 20 mg/kg, sc; type: ADME, organism-based; details: in vivo, read-out: beta t1/2 (converted)
# [6] = target: T1, G-protein coupled receptor 183; test: Agonist activity at Go2-q-coupled human EBI2 expressed in COS7 cell membranes assessed as stimulation of [35S]GTPgammaS binding at 1 uM preincubated for 20 mins followed by [35S]GTPgammaS addition and measured after 1 hr by scintillation counting analysis relative to control; type: functional; details: Membrane, filed as agonist, time 80.0 min; in short: as §1
# [7] = Cmax in mouse at 20 mg/kg, ip; type: ADME, organism-based; set-up: route intraperitoneal, dose 20 mg/kg; details: in vivo
# [8] = Terminal half life in mouse at 20 mg/kg, ip; type: ADME, organism-based; details: in vivo, read-out: beta t1/2 (converted)
# [9] = Metabolic stability in human liver microsomes assessed as half life; type: ADME, Microsome
# [10] = target: G-protein coupled receptor 183 (Rattus norvegicus) (UniProt D4A7K7); test: Agonist activity at Go2-q-coupled rat EBI2 expressed in COS7 cell membranes assessed as stimulation of [35S]GTPgammaS binding at 1 uM preincubated for 20 mins followed by [35S]GTPgammaS addition and measured after 1 hr by scintillation counting analysis relative to control; details: Membrane, filed as agonist, time 80.0 min; in short: as §1
# G-protein coupled receptor 183 (Rattus norvegicus), sequence (D4A7K7 whole entry): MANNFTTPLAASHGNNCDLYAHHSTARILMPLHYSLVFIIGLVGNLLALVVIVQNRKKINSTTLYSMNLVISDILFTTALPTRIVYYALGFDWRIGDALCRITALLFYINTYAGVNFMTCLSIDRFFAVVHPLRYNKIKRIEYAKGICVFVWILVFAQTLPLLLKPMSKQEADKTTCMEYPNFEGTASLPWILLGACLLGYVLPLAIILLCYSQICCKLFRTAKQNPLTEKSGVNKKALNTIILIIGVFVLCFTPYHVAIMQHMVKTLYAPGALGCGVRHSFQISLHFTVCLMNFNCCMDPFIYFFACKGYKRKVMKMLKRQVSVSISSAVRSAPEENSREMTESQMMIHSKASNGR
# [11] = Tmax in mouse at 20 mg/kg, ip; type: ADME, organism-based; details: in vivo
# [12] = target: G-protein coupled receptor 183 (Mus musculus, UniProt Q3U6B2); test: Agonist activity at Go2-q-coupled mouse EBI2 expressed in COS7 cell membranes assessed as stimulation of [35S]GTPgammaS binding preincubated for 20 mins followed by [35S]GTPgammaS addition and measured after 1 hr by scintillation counting analysis; type: functional, Membrane; in short: as §1
# G-protein coupled receptor 183 (Mus musculus, UniProt Q3U6B2), sequence (Q3U6B2 whole entry): as the sequence (Q3U6B2 whole entry) above
# [13] = AUClast in mouse at 20 mg/kg, sc; type: ADME, organism-based; set-up: time 0 - last, route subcutaneous, dose 20 mg/kg; details: in vivo
# [14] = Tmax in mouse at 20 mg/kg, sc; type: ADME, organism-based; details: in vivo
# [15] = Metabolic stability in mouse liver microsomes assessed as half life; type: ADME, Microsome
# [16] = target: G-protein coupled receptor 183 (Rattus norvegicus, UniProt D4A7K7); test: Agonist activity at Go2-q-coupled rat EBI2 expressed in COS7 cell membranes assessed as stimulation of [35S]GTPgammaS binding preincubated for 20 mins followed by [35S]GTPgammaS addition and measured after 1 hr by scintillation counting analysis; set-up: species or system Membrane; in short: as §1
# G-protein coupled receptor 183 (Rattus norvegicus, UniProt D4A7K7), sequence (D4A7K7 whole entry): as the sequence (D4A7K7 whole entry) above
# [17] = target: T1, G-protein coupled receptor 183; test: Agonist activity at Go2-q-coupled human EBI2 expressed in COS7 cell membranes assessed as stimulation of [35S]GTPgammaS binding preincubated for 20 mins followed by [35S]GTPgammaS addition and measured after 1 hr by scintillation counting analysis; type: functional, Membrane; in short: as §1
# [18] = Metabolic stability in rat liver microsomes assessed as half life; type: ADME, Microsome
# [19] = Elimination half-life in po dosed mouse; type: ADME, organism-based; details: in vivo, read-out: beta t1/2 (converted)
compound,measurement,setting,value
"CC(CO)CCC[C@@H](C)[C@H]1CC[C@H]2[C@H]3C(CC[C@]12C)[C@@]1(C)CC[C@H](O)CC1=C[C@@H]3O (single isomer, unassigned)",pEC50,[1],7.29
"CC(CO)CCC[C@@H](C)[C@H]1CC[C@H]2[C@H]3C(CC[C@]12C)[C@@]1(C)CC[C@H](O)CC1=C[C@H]3O (single isomer, unassigned)",pEC50,[1],8.89
C[C@H](CCCC(C)(C)O)[C@H]1CC[C@H]2[C@@H]3[C@H](O)C=C4C[C@@H](O)CC[C@]4(C)[C@H]3CC[C@]12C,Emax,[2],100%
same,Cmax,[3],4340 ng/mL
same,AUC(0-t),[4],2940 ng·h/mL
same,half-life,[5],30 min
same,Emax,[6],100%
same,Cmax,[7],4460 ng/mL
same,half-life,[8],24 min
same,pEC50,[1],9.85
same,half-life,[9],30 min
same,Emax,[10],100%
same,Tmax,[11],15 min
same,pEC50,[12],9.15
same,AUC(0-t),[13],3140 ng·h/mL
same,Tmax,[14],19.8 min
same,half-life,[15],11 min
same,pEC50,[16],8.88
same,pEC50,[17],10.49
same,half-life,[18],15 min
C[C@H](CCCC(C)(C)O)[C@H]1CC[C@H]2[C@H]3[C@H](CC[C@]12C)[C@@]1(C)CC[C@H](O)CC1=C[C@@]3(O)C(F)(F)F,Emax,[2],60%
same,Emax,[6],100%
same,Emax,[10],88%
same,pEC50,[12],7.84
same,pEC50,[16],7.84
same,pEC50,[17],8.39
C[C@H](CCCC(C)(C)O)[C@H]1CC[C@H]2[C@H]3[C@H](CC[C@]12C)[C@@]1(C)CC[C@H](O)CC1=C[C@]3(O)C(F)(F)F,Emax,[2],136%
same,Emax,[6],122%
same,half-life,[19],600 min
same,half-life,[9],131 min
same,Emax,[10],116%
same,pEC50,[12],8.79
same,half-life,[15],> 180 min
same,pEC50,[16],8.97
same,pEC50,[17],9.99
same,half-life,[18],31 min
C[C@H](CCCC(C)(C)O)[C@H]1CC[C@H]2[C@@H]3[C@@H](O)C=C4C[C@@H](O)CC[C@]4(C)[C@H]3CC[C@]12C,pEC50,[1],8.68
